# Source: PubChem
# FGF22 binding = shifts melting point of recombinant human FGF22; recombinant FGF22 thermal shift, SYPRO orange fluorescence; percent of sucrose octasulfate shift, DMSO zero; activity (Tm shift, normalised), % at 9.99 µM; 340,000 compounds, 1.5% hits;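 active means mean Tm shift, scaled 0 neutral to 100 positive control, at about 1.3% or above, every replicate too, limit read from the data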
# PGC1a acetyl inh = lowers PGC1a acetylation signal in U2OS cells | 350,000 compounds, 0.17% hits | AlphaScreen anti-acetyl-lysine; with virally co-expressed GCN5 acetyltransferase | AID 651687 | inhibition, % at 15.6 µM;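 active means every replicate shows inhibition of at least 40%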;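 further: 0% = neutral control wells and 100% = positive control wells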
# FN deposit inh = fibronectin deposition inhibition | AID 743247 | inhibition, % at 12.6 µM | 350,000 compounds, 0.086% hits | AH1F fibroblasts, Alexa488-fibronectin deposition fluorescence, overnight;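 active means mean inhibition across replicates of 30% or more, regardless of how many single replicates reach that level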;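 further: positive control wells lacked labelled fibronectin entirely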
#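 Material: AH1F fibroblast monolayer depositing Alexa488-labelled fibronectin into matrix | Input: 10000 AH1F cells/well | Medium: DMEM plus 2% serum, read in PBS | Reagent: Alexa488-fibronectin, 24 nM final in well | Compound dosing: One dose per compound, pinned | Schedule: 1 h adhesion, overnight exposure | Measured by: Fluorescence at 485 nm excitation, 525 nm emission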
# ERAP1 HTS inh = ERAP1 (human) enzyme inhibition; recombinant ERAP1, Leu-AMC fluorescence, 60 min; inhibition, % at 10.7 µM; 340,000 compounds, 0.15% hits; AID 652197;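 active means mean replicate inhibition of at least 30%, or all replicates individually reaching that 30% level; inactive means mean below 30% and not every replicate reaching it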;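 further: 0% = neutral control wells and 100% = L-leucinethiol positive control wells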
# SIRT5 block = sirtuin-5 (human) deacylase inhibition. 330,000 compounds, 1.1% hits. AID 652115. Q9NXA8. inhibition, % at 15 µM. Purified SirT5, succinyl-peptide AMC, trypsin-coupled fluorescence; in the data active means inhibition above about 15%
# Target sequence (Q9NXA8 whole entry, looked up): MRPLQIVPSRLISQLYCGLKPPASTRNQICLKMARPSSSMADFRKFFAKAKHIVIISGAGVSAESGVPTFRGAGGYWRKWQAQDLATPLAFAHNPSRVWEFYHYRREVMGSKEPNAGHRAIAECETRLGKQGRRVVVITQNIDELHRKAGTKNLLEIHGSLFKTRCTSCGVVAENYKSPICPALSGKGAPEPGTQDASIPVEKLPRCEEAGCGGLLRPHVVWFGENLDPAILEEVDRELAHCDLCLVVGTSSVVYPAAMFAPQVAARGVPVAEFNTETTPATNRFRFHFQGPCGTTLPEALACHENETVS
# The depositor's hits bear a star; nt = not tested or not shown. Hits are enriched below; roughly 2.2% of the tested compounds scored in any of these assays.
SMILES,FGF22 binding,PGC1a acetyl inh,FN deposit inh,ERAP1 HTS inh,SIRT5 block
CCOC(=O)c1c(C)[nH]c(C(=O)CN2C(=O)NC(C)(CC(C)C)C2=O)c1C (stereo not given),44*,nt,4,0,-5
O=S(=O)(c1ccccc1F)N1CC[C@H]2[C@H](CO)Nc3ccc(-c4cccc(F)c4)cc3[C@H]21,0,-9,34*,-1,2
C[C@@H]1CN([C@H](C)CO)C(=O)Cc2cc(NC(=O)CCCCCC(=O)Nc3ccccc3N)ccc2O[C@H]1CN(C)C(=O)Nc1ccccc1,0,19,nt,-1,7
Cc1ccc2c(c1)nc(-n1nc(C)cc1C)c1nnnn12,43*,nt,-5,-6,1
C[C@@H]1CCCCO[C@H](CN(C)C(=O)Nc2ccccc2)[C@@H](C)CN([C@@H](C)CO)C(=O)c2cc(NS(=O)(=O)c3ccccc3)ccc2O1,0,-8,8,1,5
C/C=C/c1cnc2c(c1)C(=O)N([C@H](C)CO)C[C@H](C)[C@H](CN(C)C(=O)C1CCCCC1)O2,0,0,nt,0,-2
Cc1ccc(O)c(/C=N/NC(=O)CN2CCCC2)c1,0,84*,-6,0,2
CCOC(=O)c1ccccc1NC(=O)c1ccc2c(SCC(=O)O)c3c(nc2c1)CCCC3,0,nt,4,-1,22*
C#CCNC(=O)C1=C[C@H](c2coc3ccccc3c2=O)C[C@H](OCCCCO)O1,0,7,-2,4,3
O=C(Nc1nccs1)c1ccc(Cl)cc1[N+](=O)[O-],0,6,nt,-4,-3
COc1ccccc1NC(=O)N1CC(=O)N2[C@H](CO)[C@@H](c3ccc(C#CC4CC4)cc3)[C@H]2C1,nt,18,nt,nt,22*
N#Cc1c(-c2ccccc2)nc(SCC(=O)NC2CCCCC2)[nH]c1=O,nt,nt,-3,6,0
O=C(Nc1cc(F)ccc1F)N1CC(=O)N2[C@@H](CO)[C@@H](c3ccc(C#CC4CCCCC4)cc3)[C@@H]2C1,nt,4,nt,0,21*
CCNC(=S)N(CCN(C)C)Cc1cc2cc3c(cc2[nH]c1=O)OCO3,0,-8,3,-2,-2
COc1cc(C2NCCc3c2[nH]c2ccccc32)ccc1OC(C)C (stereo not given),44*,nt,2,1,-1
COc1ccc([N+](=O)[O-])c(S(=O)(=O)c2ccc(Cl)cc2)n1,0,45*,17,2,nt
Cn1c(SCC(=O)O)nnc1-c1ccc(NC(=O)c2ccc(Cl)c(Cl)c2)cc1,0,9,8,-7,16*
O=C1CNC(=O)/C(=C/c2cccs2)N1,43*,nt,6,0,0
C[C@H](CO)N1C[C@H](C)[C@H](CN(C)C(=O)C2CCCCC2)OCCCC[C@H](C)Oc2ccc(NC(=O)c3ccccc3)cc2C1=O,0,2,nt,1,7
CC(C)c1ccc(CNC(=O)C(=O)Nc2nccs2)cc1,43*,nt,-10,-1,5
COc1ccc(NC(=O)N(C)C[C@@H]2OCCCC[C@@H](C)Oc3ccc(NC(=O)C4CCCCC4)cc3C(=O)N([C@H](C)CO)C[C@@H]2C)cc1,0,2,nt,0,-4
Cc1ccc(S(=O)(=O)Nc2cccc3c2O[C@@H](CN(C)Cc2ccc(C(F)(F)F)cc2)[C@H](C)CN([C@@H](C)CO)C3=O)cc1,-1,-4,nt,-2,2
CCCC#Cc1ccc2c(c1)O[C@H](CN(C)Cc1ccccc1)[C@@H](C)CN([C@H](C)CO)S2(=O)=O,0,7,0,nt,20*
CCc1nnc(NC(=O)c2ccc(OC)cc2)s1,0,3,nt,0,-1
CCCN(C)C[C@@H]1Oc2cc(C#Cc3cccnc3)ccc2S(=O)(=O)N([C@@H](C)CO)C[C@H]1C,-1,-7,nt,-4,-2
SMILES,FGF22 binding,PGC1a acetyl inh,FN deposit inh,ERAP1 HTS inh,SIRT5 block
COc1ccccc1N1CCN(C(=O)C(=O)c2c(C)[nH]c3ccccc23)CC1,0,nt,8,-1,-1
COCC1CCN(Cc2nc(-c3ccc(OC)cc3)no2)CC1,43*,nt,-2,2,1
Cc1ccc(NC(=O)CCC(=O)c2cccs2)cc1F,1,nt,-8,0,101*
CCC(=O)N(C)C[C@H]1Oc2ncc(C#Cc3ccncc3)cc2C(=O)N([C@@H](C)CO)C[C@H]1C,0,-6,1,0,0
Cn1cccc2[nH]c(=O)nc1-2,0,nt,-2,89*,-5
CC(C)NS(=O)(=O)c1ccc(OCC(=O)Nc2cccc(F)c2)cc1,43*,1,1,-2,-1
C=CCNC(=O)[C@H]1[C@@H]2C(=O)O[C@@H](c3ccccc3)[C@@H](c3ccccc3)N2[C@@H](c2ccccc2OCCO)[C@]12C(=O)Nc1ccc(C#CC3(O)CCCCCC3)cc12,33*,nt,nt,2,17*
